Assay results published in paper PMC12032937 (iScience, 2025).

What was measured:
[1] = target: T1, mPRε (Mus musculus, UniProt Q6TCG2); assay: Gs luminescent reporter assay; type: cell-based
T1 sequence (Q6TCG2 1-375): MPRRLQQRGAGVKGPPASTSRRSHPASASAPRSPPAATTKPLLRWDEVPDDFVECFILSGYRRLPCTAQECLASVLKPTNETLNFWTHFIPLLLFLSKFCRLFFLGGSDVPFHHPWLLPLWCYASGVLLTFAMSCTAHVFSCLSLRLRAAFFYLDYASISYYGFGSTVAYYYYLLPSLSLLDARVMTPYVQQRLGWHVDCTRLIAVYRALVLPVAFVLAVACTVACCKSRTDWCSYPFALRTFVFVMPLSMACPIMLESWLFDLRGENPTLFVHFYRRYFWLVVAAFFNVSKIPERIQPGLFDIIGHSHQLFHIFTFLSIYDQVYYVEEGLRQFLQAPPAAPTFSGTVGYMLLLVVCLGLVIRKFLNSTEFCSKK
Outline: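 Clonal MDA-MB-231 cells stably expressing mouse mPRε with a C-terminal GFP tag, transfected (Lipofectamine 3000) with CRE-luciferase reporter, grown 72 h, then treated 6 h with a test compound concentration series; forskolin positive control. Lysed, luciferase luminescence read; runs kept only if positive control ≥2× untreated. Min/max scaled 0–100, curves fitted for EC50; n = 4.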

[2] = target: T2, mPRδ (Mus musculus, UniProt Q6TCG5); assay: PKC activation; type: cell-based; details: mPRδ-GFP cells, 300nM, 20 min, increase above control (100%)
T2 sequence (Q6TCG5 1-343): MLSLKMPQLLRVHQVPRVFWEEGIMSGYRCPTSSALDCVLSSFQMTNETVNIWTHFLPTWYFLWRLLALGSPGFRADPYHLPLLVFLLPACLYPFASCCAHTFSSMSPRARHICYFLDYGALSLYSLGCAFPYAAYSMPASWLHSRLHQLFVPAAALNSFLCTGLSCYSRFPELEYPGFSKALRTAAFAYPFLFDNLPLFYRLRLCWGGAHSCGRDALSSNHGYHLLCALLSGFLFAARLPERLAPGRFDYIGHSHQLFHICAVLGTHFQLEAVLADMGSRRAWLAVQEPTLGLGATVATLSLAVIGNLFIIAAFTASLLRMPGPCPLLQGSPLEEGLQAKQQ

[3] = target: T2, mPRδ; assay: Gq luminescent reporter assay; type: cell-based
[4] = tested on: mPRδ; details: MDA231 cells transiently transfected to express mPRδ; cited from earlier work
[5] = target: T2, mPRδ; assay: PKA activation; type: cell-based; details: mPRδ-GFP cells, 20 min, mean ± SEM, n=4
[6] = target: T1, mPRε; assay: PKA activation; type: cell-based; details: mPRε-GFP cells, 20 min; for PKA activation, pPKA/PKA normalized to control (100%): mean ± SEM, n=4; for increase in PKA activation compared to control treatment: increase above control (100%)
Outline: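 MDA-MB-231 cells lentivirally expressing mouse mPRε-C-terminal GFP, FACS-selected clonal line, kept in DMEM/10% charcoal-stripped FBS, passage ≤20. Treated 20 min with test compound at 3–300nM, lysed in RIPA with phosphatase inhibitors, immunoblotted for phospho and total kinase. Ratio normalized to control within the line, then to host MDA231 cells; n = 4 separate passages; two-way ANOVA, Sidak post hoc.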

Structure (SMILES)	EC50 [1] [nM]	increase in PKC activation/phosphorylation compared to control treatment [2] [%]	EC50 [3] [nM]	phosphorylation of ERK [4]	PKA activation, pPKA/PKA normalized to control (100%) ([5]; 3nM) [%]	PKA activation, pPKA/PKA normalized to control (100%) ([5]; 10nM) [%]	PKA activation, pPKA/PKA normalized to control (100%) ([5]; 30nM) [%]	PKA activation, pPKA/PKA normalized to control (100%) ([5]; 100nM) [%]	PKA activation, pPKA/PKA normalized to control (100%) ([5]; 300nM) [%]	PKA activation, pPKA/PKA normalized to control (100%) ([6]; 3nM) [%]	PKA activation, pPKA/PKA normalized to control (100%) ([6]; 10nM) [%]	increase in PKA activation compared to control treatment ([6]; 30nM) [%]	PKA activation, pPKA/PKA normalized to control (100%) ([6]; 30nM) [%]	increase in PKA activation compared to control treatment ([6]; 100nM) [%]	PKA activation, pPKA/PKA normalized to control (100%) ([6]; 100nM) [%]	increase in PKA activation compared to control treatment ([6]; 300nM) [%]	PKA activation, pPKA/PKA normalized to control (100%) ([6]; 300nM) [%]
CC(=O)[C@H]1CC[C@H]2[C@@H]3CC[C@H]4C[C@H](O)CC[C@]4(C)[C@H]3CC[C@]12C [ALLO, allopregnanolone]	2.5	43.58 ± 5.34	11.3	significant increase	86.327 ± 5.39	91.441 ± 4.66	83.155 ± 4.54	98.624 ± 11.00	103.26 ± 14.05	105.57 ± 15.02	130.55 ± 16.45	53.44	153.4 ± 19.57	60.49	160.49 ± 20.14	64.44	164.44 ± 15.71
CC(=O)[C@H]1CC[C@H]2[C@@H]3CCC4=CC(=O)CC[C@]4(C)[C@H]3CC[C@]12C [progesterone]	–	–	–	significant increase	–	–	–	–	–	–	–	–	–	–	–	–	–
